{"data": "Experimental data gathered from unrelated publications", "HTR2B": "5-hydroxytryptamine receptor 2B (HTR2B, Homo sapiens, UniProt P41595)", "RNMT": "mRNA cap guanine-N(7) methyltransferase (RNMT, Homo sapiens, UniProt O43148)", "DHFR": "Dihydrofolate reductase (DHFR, Homo sapiens, UniProt P00374)", "note": "Compare with care: the assays were run in different laboratories. pEC50, pIC50, pKd, pKi: −log10 of the molar value."}
{"SMILES": "Cc1ccc(F)c(O)c1CN1CCN(C2CCCC2O)CC1 (stereo not shown)", "target": "HTR2B", "assay": "calcium signal, antagonist", "measurement": "pIC50", "result": 6.87}
{"SMILES": "O=C(O)C1=CC(=C(c2ccc(O)c(C(=O)O)c2)c2ccc(O)c(C(=O)O)c2)C=CC1=O", "target": "Guanine nucleotide-binding protein G(i) subunit alpha-3 (GNAI3, Homo sapiens, UniProt P08754)", "assay": "binding, BLI", "measurement": "pKd", "result": "~5.80"}
{"SMILES": "CC(=O)N(CC#Cc1cccc(C(N)=O)c1)C[C@H]1C[C@@H](n2ccc3c(Cl)ncnc32)[C@H](O)[C@@H]1O", "target": "RNMT", "assay": "binding, MST", "measurement": "pKd", "result": "< 3.52"}
{"SMILES": "O=C(c1cc(C2CCNC2)[nH]n1)N1CCC(c2cccc(Cl)c2)C1 (stereo not shown)", "target": "HTR2B", "assay": "calcium signal, antagonist", "measurement": "pIC50", "result": 4.78}
{"SMILES": "CCc1oc2c([C@H](CO)N(CC)CC)cccc2c1C", "target": "Lysophosphatidic acid receptor 1 (LPAR1, Homo sapiens, UniProt Q92633)", "assay": "G protein activation, agonist", "measurement": "pEC50", "result": 8.92}
{"SMILES": "NC(=O)c1cccc(C#CCN(CC[C@H](N)C(=O)O)C[C@H]2O[C@@H](n3cnc4c(N)ncnc43)[C@H](O)[C@@H]2O)c1", "target": "RNMT", "assay": "binding, MST", "measurement": "pKd", "result": 4.45}
{"SMILES": "N#C[C@@]12C[C@@H]1[C@@H](n1cnc3c(NC4CCCC4)nc(I)nc31)[C@H](O)[C@@H]2O", "target": "HTR2B", "assay": "ligand displacement, radioligand", "measurement": "pKi", "result": 8.37}
{"SMILES": "COc1cccc(NC(=S)NN=Cc2ccc(N3CCCCC3)cc2)c1", "target": "DHFR", "assay": "enzyme activity, inhibitor", "measurement": "pIC50", "result": 4.65}
{"SMILES": "N#C[C@@]12C[C@@H]1[C@@H](n1cnc3c(N[C@@H](C4CCC4)C4CC4)nc(I)nc31)[C@H](O)[C@@H]2O", "target": "5-hydroxytryptamine receptor 2C (HTR2C, Homo sapiens, UniProt P28335)", "assay": "calcium signal, antagonist", "measurement": "Kb", "result": "0.00339 µM"}
{"SMILES": "Cc1ccc(NC(=S)NN=Cc2ccc(N3CCCCC3)cc2)cc1", "target": "DHFR", "assay": "enzyme activity, inhibitor", "measurement": "pIC50", "result": 4.55}
